Peptide text beside a SMILES is read from it.
What was measured:
Assay type in all cases: functional
[1] = Relative potency expressed in percent to that of neurotensin was measured using guinea pig atria
Summary of the method: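 Both atria dissected free of ventricles, fat and blood; beating spontaneously under 0.5 g resting tension in 15-mL baths of oxygenated Krebs at 30 °C. Equilibrated 45–60 min before peptide exposure. Contractile force recorded isometrically via force-displacement transducer.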

[2] = Relative potency expressed in percent to that of neurotensin was measured using rat stomach strips assay
[3] = Relative potency expressed in percent to that of neurotensin was measured using perfused rat heart assay
Summary of the method: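 Male albino Wistar rats heparinized i.p. (2.5 mg/rat), then killed. Hearts perfused with filtered, oxygenated Krebs at 37 °C by peristaltic pump, flow raised over 5 min to 8 mL/min (perfusion pressure 70–90 mmHg). Stabilized 30 min before peptide infusion. Read-out: change in perfusion pressure via aortic-cannula side-arm transducer.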

Molecule	Relative potency [1] [%]	Relative potency [2] [%]	Relative potency [3] [%]
CC[C@H](C)[C@H](NC(=O)[C@H](Cc1ccc(O)cc1)NC(=O)[C@@H]1CCCN1C(=O)[C@@H](C)NC(=O)[C@H](CCCN=C(N)N)NC(=O)[C@@H]1CCCN1C(=O)[C@H](CCCCN)NC(=O)[C@H](CC(N)=O)NC(=O)[C@H](CCC(=O)O)NC(=O)[C@H](Cc1ccc(O)cc1)NC(=O)[C@H](CC(C)C)NC(=O)[C@@H]1CCC(=O)N1)C(=O)N[C@@H](CC(C)C)C(=O)O	2.6	1.5	0.3
CC[C@H](C)[C@H](NC(=O)[C@H](Cc1ccc(O)cc1)NC(=O)[C@@H]1CCCN1C(=O)[C@H](CCCNC(=N)N)NC(=O)[C@@H](N)CCCNC(=N)N)C(=O)N[C@@H](CC(C)C)C(=O)O	52	69	102
CC[C@H](C)[C@H](NC(=O)[C@H](Cc1ccc(O)cc1)NC(=O)CNC(=O)[C@H](CCCN=C(N)N)NC(=O)[C@H](CCCN=C(N)N)NC(=O)[C@@H]1CCCN1C(=O)[C@H](CCCCN)NC(=O)[C@H](CC(N)=O)NC(=O)[C@H](CCC(=O)O)NC(=O)[C@H](Cc1ccc(O)cc1)NC(=O)[C@H](CC(C)C)NC(=O)[C@@H]1CCC(=O)N1)C(=O)N[C@@H](CC(C)C)C(=O)O	~0.01	~0.01	<0.01
CC[C@H](C)[C@H](NC(=O)[C@H](Cc1ccc(O)cc1)NC(=O)[C@@H]1CCCN1C(=O)[C@H](CCCN=C(N)N)NC(=O)[C@H](CCCN=C(N)N)NC(=O)[C@@H]1CCCN1C(=O)[C@H](CCCCN)NC(=O)[C@H](CC(N)=O)NC(=O)[C@H](CCC(=O)O)NC(=O)[C@H](Cc1ccc(O)cc1)NC(=O)[C@@H](N)CC(C)C)C(=O)N[C@@H](CC(C)C)C(=O)O	94	90	87
CC[C@H](C)[C@H](NC(=O)[C@H](Cc1ccc(O)cc1)NC(=O)[C@@H]1CCCN1C(=O)[C@H](CCCN=C(N)N)NC(=O)[C@H](CCCN=C(N)N)NC(=O)[C@@H]1CCCN1C(=O)[C@H](CCCCN)NC(=O)[C@H](CC(N)=O)NC(=O)[C@H](CCC(=O)O)NC(=O)[C@H](Cc1ccc(O)cc1)NC(=O)[C@H](CC(C)C)NC(=O)[C@@H]1CCC(=O)N1)C(=O)O	0.09	0.65	0.03
CC[C@H](C)[C@H](NC(=O)[C@H](C)NC(=O)[C@@H]1CCCN1C(=O)[C@H](CCCN=C(N)N)NC(=O)[C@H](CCCN=C(N)N)NC(=O)[C@@H]1CCCN1C(=O)[C@H](CCCCN)NC(=O)[C@H](CC(N)=O)NC(=O)[C@H](CCC(=O)O)NC(=O)[C@H](Cc1ccc(O)cc1)NC(=O)[C@H](CC(C)C)NC(=O)[C@@H]1CCC(=O)N1)C(=O)N[C@@H](CC(C)C)C(=O)O	<0.01	0.01	0.01
CC[C@H](C)[C@H](NC(=O)[C@@H](Cc1c[nH]c2ccccc12)NC(=O)[C@@H]1CCCN1C(=O)[C@H](CCCN=C(N)N)NC(=O)[C@H](CCCN=C(N)N)NC(=O)[C@@H]1CCCN1C(=O)[C@H](CCCCN)NC(=O)[C@H](CC(N)=O)NC(=O)[C@H](CCC(=O)O)NC(=O)[C@H](Cc1ccc(O)cc1)NC(=O)[C@H](CC(C)C)NC(=O)[C@@H]1CCC(=O)N1)C(=O)N[C@@H](CC(C)C)C(=O)O	0.01	0.64	0.1
CC(C)C[C@H](NC(=O)[C@@H]1CCC(=O)N1)C(=O)N[C@@H](Cc1ccc(O)cc1)C(=O)N[C@@H](CCC(=O)O)C(=O)N[C@@H](CC(N)=O)C(=O)N[C@@H](CCCCN)C(=O)N1CCC[C@H]1C(=O)N[C@@H](CCCN=C(N)N)C(=O)N[C@@H](CCCN=C(N)N)C(=O)N1CCC[C@H]1C(=O)O	0	0	0
CC[C@H](C)[C@H](NC(=O)[C@H](Cc1c[nH]c2ccccc12)NC(=O)[C@@H]1CCCN1C(=O)[C@H](CCCN=C(N)N)NC(=O)[C@H](CCCN=C(N)N)NC(=O)[C@@H]1CCCN1C(=O)[C@H](CCCCN)NC(=O)[C@H](CC(N)=O)NC(=O)[C@H](CCC(=O)O)NC(=O)[C@H](Cc1ccc(O)cc1)NC(=O)[C@H](CC(C)C)NC(=O)[C@@H]1CCC(=O)N1)C(=O)N[C@@H](CC(C)C)C(=O)O	3.2	130	102
CC[C@H](C)[C@H](NC(=O)[C@H](Cc1ccccc1)NC(=O)[C@@H]1CCCN1C(=O)[C@H](CCCN=C(N)N)NC(=O)[C@H](CCCN=C(N)N)NC(=O)[C@@H]1CCCN1C(=O)[C@H](CCCCN)NC(=O)[C@H](CC(N)=O)NC(=O)[C@H](CCC(=O)O)NC(=O)[C@H](Cc1ccc(O)cc1)NC(=O)[C@H](CC(C)C)NC(=O)[C@@H]1CCC(=O)N1)C(=O)N[C@@H](CC(C)C)C(=O)O	15	16	1.4
CC(C)C[C@H](NC(=O)[C@@H]1CCC(=O)N1)C(=O)N[C@@H](Cc1ccc(O)cc1)C(=O)N[C@@H](CCC(=O)O)C(=O)N[C@@H](CC(N)=O)C(=O)N[C@@H](CCCCN)C(=O)N1CCC[C@H]1C(=O)N[C@@H](CCCN=C(N)N)C(=O)N[C@@H](CCCN=C(N)N)C(=O)N1CCC[C@H]1C(=O)N[C@@H](Cc1ccc(O)cc1)C(=O)O	<0.01	<0.01	<0.01
CC[C@H](C)[C@H](NC(=O)[C@H](Cc1ccc(O)cc1)NC(=O)[C@@H]1CCCN1C(=O)[C@H](CCCN=C(N)N)NC(=O)[C@H](CCCN=C(N)N)NC(=O)[C@@H]1CCCN1C(=O)[C@@H](N)CCCCN)C(=O)N[C@@H](CC(C)C)C(=O)O	73	78	84
CC[C@H](C)[C@H](NC(=O)[C@@H](Cc1ccccc1)NC(=O)[C@@H]1CCCN1C(=O)[C@H](CCCN=C(N)N)NC(=O)[C@H](CCCN=C(N)N)NC(=O)[C@@H]1CCCN1C(=O)[C@H](CCCCN)NC(=O)[C@H](CC(N)=O)NC(=O)[C@H](CCC(=O)O)NC(=O)[C@H](Cc1ccc(O)cc1)NC(=O)[C@H](CC(C)C)NC(=O)[C@@H]1CCC(=O)N1)C(=O)N[C@@H](CC(C)C)C(=O)O	~0.01	~0.02	<0.01
CC[C@H](C)[C@H](NC(=O)[C@H](CC(C)C)NC(=O)[C@@H]1CCCN1C(=O)[C@H](CCCN=C(N)N)NC(=O)[C@H](CCCN=C(N)N)NC(=O)[C@@H]1CCCN1C(=O)[C@H](CCCCN)NC(=O)[C@H](CC(N)=O)NC(=O)[C@H](CCC(=O)O)NC(=O)[C@H](Cc1ccc(O)cc1)NC(=O)[C@H](CC(C)C)NC(=O)[C@@H]1CCC(=O)N1)C(=O)N[C@@H](CC(C)C)C(=O)O	< 0.01	~0.03	0.01
CC[C@H](C)[C@H](NC(=O)[C@H](Cc1ccc(O)cc1)NC(=O)[C@@H]1CCCN1C(=O)[C@@H](N)CCCN=C(N)N)C(=O)N[C@@H](CC(C)C)C(=O)O	1.3	11	1.6
CC[C@H](C)[C@H](NC(=O)[C@H](Cc1ccc(O)cc1)NC(=O)[C@@H]1CCCN1)C(=O)N[C@@H](CC(C)C)C(=O)O (H-PYIL-OH)	0	0	0
H-ENKPRRPYIL-OH	99	85	92
H-PRRPYIL-OH	49	65	59
H-YENKPRRPYIL-OH	84	90	85
